Laboratory results published in ChEMBL document CHEMBL1142233, “Treatment of diabetes and atherosclerosis by inhibiting fatty-acid-binding protein aP2” (2007).
Active and inactive are the calls of the source. The rule behind the calls is not given here.

Legend:
Adipocyte = test: Decrease in fatty acid uptake in FABP-deficient mouse adipocytes reconstituted with exogenous aP2 after 24 hrs; assay type: functional, cell-based
Summary of the method: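 Immortalized mouse pre-adipocytes differentiated with dexamethasone, IBMX, rosiglitazone and insulin, then insulin alone. Cells incubated 24 h in DMEM with 2% FBS plus inhibitor, then moved to DMEM with 2% BSA and given ³H-stearate at 37 °C for 30 min. Lysate counted by scintillation; values normalized to protein and expressed as % of untreated.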

Mus musculus [1] = test: Decrease in Mcp1 expression in ob/ob mouse adipose tissue at 40 mg/kg/day, po; assay type: functional, organism-based
Mus musculus [2] = test: Effect on adiponectin level in 5-week old apoE-/- C57BL/6J mouse fed on western diet and administered with 15 mg/kg/day, po drug at 12 week in 12-18 week late intervention study; assay type: functional
Summary of the method: (§1)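 Male Apoe−/− mice on western diet (21% fat, 0.21% cholesterol) from 4–5 weeks of age. Oral gavage for 6 weeks from age 5 or 12 weeks; vehicle 10% 1-methyl-2-pyrrolidone, 5% cremophor EL with ethanol in water. Blood taken after 6 h fast before and after treatment. Glucose by meter; insulin by ELISA; lipids and glycerol colorimetric.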

Macrophage [3] = test: Increase in cholesterol efflux in mouse aP2-/- macrophage cells at 25 uM relative to control; assay type: functional, cell-based
Summary of the method: (§2)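 Macrophages loaded 24 h in RPMI with 5% LPDS, 1 μCi ml⁻¹ ³H-cholesterol and 50 μg ml⁻¹ acLDL, ± 25 μM inhibitor. Equilibrated 24 h in 0.2% fatty-acid-free BSA ± inhibitor, then 4 h ± APOA1 20 μg ml⁻¹. Efflux = medium ³H as % of total, per mg protein; mouse lines normalized to untreated aP2+/+.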

THP-1 [4] = test: Reduction of cholesterol ester accumulation in human THP1 cells at 25 uM after 4 days relative to control; assay type: functional; set-up: scale not given: the % may be the effect or the level left
Summary of the method: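 THP-1 monocytes were made into macrophages with 100 nM PMA for 24 h, then loaded for 24 h with 50 μg ml⁻¹ acLDL in 5% LPDS. They were then held 4 days in 10% FBS with 25 μM inhibitor or DMSO. After hexane/isopropanol extraction, cholesterol ester was taken as total minus free cholesterol, per cellular protein.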

Mus musculus [5] = test: Increase in insulin-stimulated AKT serine 473 phosphorylation in ob/ob mouse liver at 40 mg/kg/day, po relative to control; assay type: functional, organism-based
Summary of the method: (§3)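 Male ob/ob mice got 40 mg kg⁻¹ d⁻¹ by oral gavage or vehicle. After a 6 h fast under tribromoethanol anaesthesia, portal-vein insulin (2 IU kg⁻¹) or PBS was given. Liver was removed 3 min later, lysed and western-blotted for IRβ pTyr1162/1163 and AKT pSer473 against total IRβ and AKT, then quantified.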

THP-1 [6] = test: Increase in ABCA1 mRNA level in human THP1 cells at 25 uM relative to control; assay type: functional, cell-based
Mus musculus [7] = test: Reduction of total liver triglyceride level in ob/ob mouse at 40 mg/kg/day, po; assay type: functional, organism-based
Summary of the method: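 Male ob/ob mice were gavaged with 40 mg kg⁻¹ d⁻¹ or vehicle for 6 weeks from 8 weeks of age, n = 6 per group. Total liver lipids were extracted by the Bligh–Dyer method and triglyceride content was determined.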

Macrophage [8] = test: Increase in cholesterol efflux in mouse aP2+/+ macrophage cells at 25 uM relative to control; assay type: functional, cell-based; summary of the method: as §2
THP-1 [9] = test: Increase in ABCA1 protein level in human THP1 cells at 25 uM relative to control; assay type: functional, cell-based
THP-1 [10] = test: Reduction of Mcp1 expression in human THP1 cells expressing aP2 relative to control; assay type: functional, cell-based
Mus musculus [11] = test: Increase in insulin-stimulated IRbeta tyrosine 1162/1163 phosphorylation in ob/ob mouse adipose tissue at 40 mg/kg/day, po relative to control; assay type: functional, organism-based
Summary of the method: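 Male ob/ob mice were dosed by oral gavage at 40 mg kg⁻¹ d⁻¹ or with vehicle. After 6 h food withdrawal and tribromoethanol anaesthesia, insulin (2 IU kg⁻¹) or PBS went into the portal vein. Adipose tissue was taken 3 min later, lysed and immunoblotted for IRβ pTyr1162/1163, AKT pSer473 and total proteins. Signals were quantified by densitometry.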

THP-1 [12] = test: Reduction of IL1-beta expression in human THP1 cells expressing aP2 relative to control; assay type: functional, cell-based
Mus musculus [13] = test: Increase in free fatty acid level in ob/ob mouse at 40 mg/kg/day, po after 6 weeks relative to control; assay type: functional
Summary of the method: (§4)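 Male ob/ob mice given oral gavage daily for 6 weeks from 8 weeks old, n = 6 per group. Blood taken after 6 h fast before and after treatment; fed glucose taken at week 2. Glucose by meter on 3 μl whole blood, insulin by ultrasensitive ELISA, cholesterol, FFA and glycerol by colorimetric microplate assays.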

THP-1 [14] = test: Reduction of TNF expression in human THP1 cells expressing aP2 relative to control; assay type: functional, cell-based
Mus musculus [15] = test: Inhibition of aP2 in 5-week old apoE-/- C57BL/6J mouse fed on western diet and administered with 15 mg/kg/day, po drug at 12 week in late intervention study assessed as reduction of atherosclerotic lesion in en face aorta relative to control; assay type: functional; set-up: scale not given: the % may be the effect or the level left
Summary of the method: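 Male Apoe⁻/⁻ C57BL/6J mice were fed a western diet (21% fat, 0.21% cholesterol) from 4–5 weeks of age. They were gavaged for 6 weeks with 15 mg kg⁻¹ d⁻¹ in vehicle (10% 1-methyl-2-pyrrolidone, 5% cremophor EL with ethanol, in water), starting at 5 weeks (early) or 12 weeks (late). Perfusion-fixed, pinned-out aortas were stained with Sudan IV and lesion area was quantified.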

Mus musculus [16] = test: Decrease in insulin level in ob/ob mouse plasma at 40 mg/kg/day, po after 6 weeks relative to control; assay type: functional, organism-based; summary of the method: as §4
Mus musculus [17] = test: Effect on glucose level in 5-week old apoE-/- C57BL/6J mouse fed on western diet and administered with 15 mg/kg/day, po drug at 12 week in 12-18 week late intervention study; assay type: functional; summary of the method: as §1
Macrophage [18] = test: Increase in cholesterol efflux in mouse aP2-/-R macrophage cells (re-expression of aP2) at 25 uM relative to control; assay type: functional, cell-based; summary of the method: as §2
Mus musculus [19] = test: Effect on glucose level in 5-week old apoE -/- C57BL/6J mouse fed on western diet and 15 mg/kg/day, po drug simultaneously in 5-11 week early intervention study; assay type: functional; summary of the method: as §1
Mus musculus [20] = test: Decrease in blood glucose level in fasted ob/ob mouse at 40 mg/kg/day, po after 6 weeks; assay type: functional, organism-based; summary of the method: as §4
Mus musculus [21] = test: Increase in insulin-stimulated IRbeta tyrosine 1162/1163 phosphorylation in ob/ob mouse liver at 40 mg/kg/day, po relative to control; assay type: functional, organism-based; summary of the method: as §3
Mus musculus [22] = test: Effect on insulin level in 5-week old apoE-/- C57BL/6J mouse fed on western diet and administered with 15 mg/kg/day, po drug at 12 week in 12-18 week late intervention study; assay type: functional; summary of the method: as §1
Mus musculus [23] = test: Increase in whole body glucose disposal and glucose infusion rate in ob/ob mouse at 40 mg/kg/day, po after 4 weeks by hyperinsulinemic-euglycaemic clamp studies; assay type: functional, organism-based
Summary of the method: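 Clamps were run in ob/ob mice after 4 weeks of oral gavage at 40 mg kg⁻¹ d⁻¹ (vehicle n = 7, treated n = 9), with jugular catheters placed 4 days earlier. Insulin was infused at 12.5 mU kg⁻¹ min⁻¹, 25% glucose at variable rates held basal glycaemia, and ³H-glucose ran at 0.1 μCi min⁻¹. Clamp hepatic glucose production = whole-body uptake minus glucose infusion rate.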

Mus musculus [24] = test: Decrease in F4/80 (Emr1) expression in ob/ob mouse adipose tissue at 40 mg/kg/day, po; assay type: functional, organism-based

SMILES: CCc1c(-c2ccccc2)c(-c2ccccc2)nn1-c1ccccc1-c1cccc(OCC(=O)O)c1
- Activity (Adipocyte): Active
- Activity (Mus musculus [1]): Active
- Activity (Mus musculus [2]): 5.78 µg/mL
- Activity (Macrophage [3]): inactive
- Activity (THP-1 [4]): 44%
- Activity (Mus musculus [5]): Active
- Activity (THP-1 [6]): Active
- Activity (Mus musculus [7]): Active
- Activity (Macrophage [8]): Active
- Activity (THP-1 [9]): Active
- Activity (THP-1 [10]): Active
- Activity (Mus musculus [11]): Active
- Activity (THP-1 [12]): Active
- Activity (Mus musculus [13]): 0.9 mM
- Activity (THP-1 [14]): Active
- Activity (Mus musculus [15]): 51%
- Activity (Mus musculus [16]): Active
- Activity (Mus musculus [17]): 147.2 mg/dL
- Activity (Macrophage [18]): Active
- Activity (Mus musculus [19]): 133.2 mg/dL
- Activity (Mus musculus [20]): Active
- Activity (Mus musculus [21]): Active
- Activity (Mus musculus [22]): 2.19 ng/mL
- Activity (Mus musculus [23]): Active
- Activity (Mus musculus [24]): Active
